Results taken from ChEMBL document CHEMBL2169800 (J Med Chem, 2012).
Active and inactive are the calls of the source. The calls are words filed in the database; no cut-off is given here.

Experiments:
[1] = biological target: T1, Prostaglandin G/H synthase 1 (Ovis aries, UniProt P05979); experiment: Inhibition of ovine COX1 pre-incubated for 10 mins before arachidonic acid substrate addition by enzyme immunoassay
T1 sequence (P05979 whole entry): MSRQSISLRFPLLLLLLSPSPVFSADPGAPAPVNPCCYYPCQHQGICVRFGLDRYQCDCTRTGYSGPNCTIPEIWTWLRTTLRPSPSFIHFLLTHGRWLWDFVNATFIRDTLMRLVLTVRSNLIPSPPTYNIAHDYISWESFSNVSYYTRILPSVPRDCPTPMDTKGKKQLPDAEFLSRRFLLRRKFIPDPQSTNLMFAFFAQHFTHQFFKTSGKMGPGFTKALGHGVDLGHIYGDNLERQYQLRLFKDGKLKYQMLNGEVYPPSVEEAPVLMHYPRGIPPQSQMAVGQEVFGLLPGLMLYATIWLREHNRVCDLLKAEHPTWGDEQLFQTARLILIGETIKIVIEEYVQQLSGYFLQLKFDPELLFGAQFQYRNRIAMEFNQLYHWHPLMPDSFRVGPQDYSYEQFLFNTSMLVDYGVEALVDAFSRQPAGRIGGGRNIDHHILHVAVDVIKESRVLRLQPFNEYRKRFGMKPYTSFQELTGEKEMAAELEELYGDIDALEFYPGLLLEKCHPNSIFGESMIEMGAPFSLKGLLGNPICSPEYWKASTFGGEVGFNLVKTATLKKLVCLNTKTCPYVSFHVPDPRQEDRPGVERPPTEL
Summary of the method: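 Ovine COX-1 pre-incubated with inhibitor for 10 min at 37 °C, then 5 μM arachidonic acid for 2 min at 37 °C. Stopped with HCl; PGH2 reduced to PGF2α with SnCl2 and measured by competitive EIA (PG antibody, PG-acetylcholinesterase conjugate), absorbance at 412 nm.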

[2] = biological target: T1, Prostaglandin G/H synthase 1; experiment: Inhibition of sheep COX1 pre-incubated for 5 mins before arachidonic acid substrate addition in presence of ethanol by peroxidase activity detection based oxygen electrode assay
[3] = biological target: T2, Fatty-acid amide hydrolase 1 (Rattus norvegicus, UniProt P97612); experiment: Inhibition of FAAH in Sprague-Dawley rat cerebellum membranes pre-incubated for 10 mins before addition of [3H]AEA substrate in presence of ethyl alcohol by liquid scintillation counting; type: cell membranes, Membrane
T2 sequence (P97612 whole entry): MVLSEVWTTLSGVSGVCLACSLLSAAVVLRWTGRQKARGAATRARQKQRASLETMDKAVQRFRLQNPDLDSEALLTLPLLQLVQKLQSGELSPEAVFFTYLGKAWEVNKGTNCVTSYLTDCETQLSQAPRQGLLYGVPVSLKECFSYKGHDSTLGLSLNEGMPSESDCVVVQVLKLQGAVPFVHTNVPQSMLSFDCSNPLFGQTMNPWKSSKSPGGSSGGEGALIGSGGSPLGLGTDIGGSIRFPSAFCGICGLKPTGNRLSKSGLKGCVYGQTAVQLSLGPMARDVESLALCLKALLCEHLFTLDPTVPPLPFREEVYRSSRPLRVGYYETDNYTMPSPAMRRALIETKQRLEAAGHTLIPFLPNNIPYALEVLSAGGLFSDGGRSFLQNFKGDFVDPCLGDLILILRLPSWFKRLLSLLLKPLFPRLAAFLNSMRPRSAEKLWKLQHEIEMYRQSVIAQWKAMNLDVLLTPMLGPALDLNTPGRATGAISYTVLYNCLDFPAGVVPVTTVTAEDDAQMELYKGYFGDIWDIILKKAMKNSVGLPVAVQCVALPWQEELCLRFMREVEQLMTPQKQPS

[4] = biological target: T3, Prostaglandin G/H synthase 2 (Homo sapiens) (UniProt P35354); experiment: Inhibition of human COX2 at 30 uM pre-incubated for 10 mins before substrate addition by enzyme immunoassay
T3 sequence (whole entry): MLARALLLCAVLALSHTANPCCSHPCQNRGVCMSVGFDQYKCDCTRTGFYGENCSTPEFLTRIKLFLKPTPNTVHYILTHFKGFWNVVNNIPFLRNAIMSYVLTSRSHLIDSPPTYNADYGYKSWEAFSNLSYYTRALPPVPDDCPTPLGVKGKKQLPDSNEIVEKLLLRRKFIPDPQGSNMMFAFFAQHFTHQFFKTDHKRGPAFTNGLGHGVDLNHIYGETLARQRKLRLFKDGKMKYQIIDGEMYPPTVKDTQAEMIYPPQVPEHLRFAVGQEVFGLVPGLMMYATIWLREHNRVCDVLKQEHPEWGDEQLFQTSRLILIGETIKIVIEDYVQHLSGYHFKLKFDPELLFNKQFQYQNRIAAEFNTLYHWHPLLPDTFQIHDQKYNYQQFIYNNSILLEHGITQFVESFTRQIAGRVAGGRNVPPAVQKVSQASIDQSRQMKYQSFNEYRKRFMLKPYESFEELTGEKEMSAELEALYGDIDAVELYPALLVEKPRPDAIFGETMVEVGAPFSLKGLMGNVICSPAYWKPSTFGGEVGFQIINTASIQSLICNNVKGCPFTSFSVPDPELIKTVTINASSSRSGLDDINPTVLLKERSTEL
Summary of the method: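 Human COX-2 pre-incubated with inhibitor 10 min at 37 °C, then 5 μM arachidonic acid for 2 min at 37 °C. Reaction stopped with HCl, PGH2 reduced to PGF2α by SnCl2, and PGF2α quantified by competitive EIA with PG-acetylcholinesterase conjugate, absorbance 412 nm. Single test concentration 30 μM.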

[5] = biological target: T2, Fatty-acid amide hydrolase 1; experiment: Inhibition of FAAH in rat brain homogenates pre-incubated for 10 mins before addition of [3H]anandamide and [3H]AEA substrates for 30 mins by liquid scintillation counting; type: tissue-based; conditions: read-out: IC50
Summary of the method: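 Rat whole-brain homogenate (50 ug protein/sample) in 50 mM TRIS pH 7.4, 0.05 % fatty acid free BSA; inhibitor pre-incubated 10 min, then 1 uM unlabelled AEA plus 0.6 nM [3H]-AEA added for 30 min at 37°C. Stopped with cold 1:1 CHCl3/MeOH; aqueous phase counted.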

[6] = biological target: T4, Prostaglandin G/H synthase 2 (Ovis aries, UniProt P79208); experiment: Inhibition of sheep COX2 pre-incubated for 5 mins before […] substrate addition by peroxidase activity detection based oxygen electrode assay
T4 sequence (P79208 whole entry): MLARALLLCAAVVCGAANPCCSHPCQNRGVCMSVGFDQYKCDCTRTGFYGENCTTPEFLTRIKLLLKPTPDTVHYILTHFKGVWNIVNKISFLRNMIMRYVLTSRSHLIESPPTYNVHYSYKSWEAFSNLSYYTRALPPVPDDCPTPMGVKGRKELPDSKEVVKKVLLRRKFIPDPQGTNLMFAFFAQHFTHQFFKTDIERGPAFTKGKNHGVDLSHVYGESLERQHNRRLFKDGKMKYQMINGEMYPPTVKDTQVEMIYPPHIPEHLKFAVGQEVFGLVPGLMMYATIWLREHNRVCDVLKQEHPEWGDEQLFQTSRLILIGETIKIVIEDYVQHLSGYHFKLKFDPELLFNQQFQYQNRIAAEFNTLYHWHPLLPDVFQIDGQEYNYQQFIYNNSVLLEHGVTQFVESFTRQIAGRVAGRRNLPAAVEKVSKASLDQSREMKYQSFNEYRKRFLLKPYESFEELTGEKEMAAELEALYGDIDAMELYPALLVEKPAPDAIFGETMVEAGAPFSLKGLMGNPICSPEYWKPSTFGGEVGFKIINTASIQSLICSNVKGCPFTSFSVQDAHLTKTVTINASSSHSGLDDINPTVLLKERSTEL

[7] = biological target: T1, Prostaglandin G/H synthase 1; experiment: Inhibition of sheep COX1 pre-incubated for 5 mins before arachidonic acid substrate addition in presence of DMSO by peroxidase activity detection based oxygen electrode assay
[8] = biological target: T5, Prostaglandin G/H synthase 2 (Homo sapiens, UniProt P35354); experiment: Inhibition of human COX2 pre-incubated for 10 mins before substrate addition by enzyme immunoassay
T5 sequence (P35354 whole entry): T3 sequence (whole entry)

[9] = biological target: T6, Fatty-acid amide hydrolase 1 (Rattus norvegicus) (UniProt P97612); conditions: Brain, 30 uM
T6 sequence (whole entry): T2 sequence (P97612 whole entry)

[10] = biological target: T6, Fatty-acid amide hydrolase 1 (Rattus norvegicus); experiment: Potency index, ratio of IC50 for carprofen to IC50 for compound against FAAH in rat brain homogenates pre-incubated for 10 mins before addition of [3H]anandamide and [3H]AEA substrates for 30 mins by liquid scintillation counting; type: tissue-based

Row | SMILES | IC50 [1] [µM] | IC50 [5] [µM] | IC50 [8] [µM] | other results
1 | Cc1cccnc1NC(=O)C(C)c1ccc(CC(C)C)cc1 (stereo not drawn) | 170 | 66 |  | IC50 [2]: 240 µM; IC50 [3]: 500 nM; inhibition [4]: 30%; IC50 [6]: 20 µM; IC50 [7]: 60 µM
2 | COc1cccc(Cn2c3ccc(Cl)cc3c3ccc(C(C)C(=O)O)cc32)c1 (racemic) | > 100 | 32.5 | > 100 | 
3 | CC(C(=O)O)c1ccc2c3cc(Cl)ccc3n(C)c2c1 (racemic) | > 100 | 15.5 | > 100 | 
4 | CC(C(=O)O)c1ccc2c3cc(Cl)ccc3n(Cc3ccccc3)c2c1 (racemic) | > 100 | 23.3 | > 100 | 
5 | CC(C(=O)O)c1ccc2c3cc(Cl)ccc3n(Cc3ccc(C#N)cc3)c2c1 (racemic) | > 100 | 33.4 | > 100 | 
6 | CC(C(=O)O)c1ccc2c3cc(Cl)ccc3n(Cc3ccc(Cl)cc3)c2c1 (racemic) | > 100 | 10.2 | > 100 | 
7 | COc1ccc(Cn2c3ccc(Cl)cc3c3ccc(C(C)C(=O)O)cc32)cc1 (racemic) | > 100 | 8.4 | > 100 | 
8 | COc1ccccc1Cn1c2ccc(Cl)cc2c2ccc(C(C)C(=O)O)cc21 (racemic) | > 100 | > 100 | > 100 | inhibition [9]: inactive
9 | CCCCCCS(=O)(=O)n1c2ccc(Cl)cc2c2ccc(C(C)C(=O)O)cc21 (racemic) | > 100 | 50.3 | > 100 | 
10 | CC(C(=O)O)c1ccc2c(c1)[nH]c1ccccc12 (racemic) | > 100 | 4.6 | > 100 | 
11 | COC(=O)C(C)c1ccc2c(c1)[nH]c1ccc(Cl)cc12 (racemic) | > 100 | 22.1 | > 100 | 
12 | CC(C(=O)NCCO)c1ccc2c(c1)[nH]c1ccc(Cl)cc12 (racemic) | > 100 | > 100 | > 100 | 
13 | CC(C(=O)Nc1ccccc1)c1ccc2c(c1)[nH]c1ccc(Cl)cc12 (racemic) | > 100 | 2.9 | > 100 | Ratio IC50 [10]: 26
14 | CC(C(=O)O)c1ccc2c3cc(Cl)ccc3n(S(=O)(=O)c3ccc(Cl)cc3)c2c1 (racemic) | > 100 | 4.8 | > 100 | 
